Source: ChEMBL document CHEMBL5036309, “Orally Active Peptide Vector Allows Using Cannabis to Fight Pain While Avoiding Side Effects” (J Med Chem, 2021)
Calls of active or inactive are those of the source. Square brackets hold non-standard residues; d marks the D form. Peptide text beside a SMILES is read from it.

Key:
BEND3 = assay: Induction of BBB translocation in mouse BEND3 cells measured after 24 hrs by fluorescence analysis; format: functional, cell-based
How it was run: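 5(6)-Carboxyfluorescein-labeled peptides were applied to a transwell BBB model of bEnd.3 cells. Translocation (%) was measured as fluorescence in the basolateral chamber after 24 h, with a trans-BBB peptide as positive control. Barrier integrity was checked afterward by FD4 dextran permeability. Mean ± SEM, n = 3–6, independent cultures on different days.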

HEK293T [1] = assay: Inhibition of human c-YFP fused CB1R/n-YFP fused 5HT2A receptor heterodimer formation expressed in HEK293T cells assessed as decrease in forskolin induced cAMP level preincubated for 15 mins forskolin and DOI stimulation and measured after 15 mins by HTRF assay; format: cell-based; conditions: time 30.0 min
HEK293T [2] = assay: Inhibition of human c-YFP fused CB1R/n-YFP fused 5HT2A receptor heterodimer formation expressed in HEK293T cells assessed as decrease in forskolin induced cAMP level preincubated for 15 mins forskolin and WIN 55,212-2 stimulation and measured after 15 mins by HTRF assay; format: cell-based; conditions: time 30.0 min
HEK293T [3] = assay: Inhibition of human c-YFP fused CB1R/n-YFP fused 5HT2A receptor heterodimer formation expressed in HEK293T cells assessed as increase in pERK level preincubated for 15 mins followed by WIN 55,212-2 stimulation for 7 mins by microplate reader method; format: cell-based; conditions: time 22.0 min
HEK293T [4] = assay: Inhibition of human c-YFP fused CB1R/n-YFP fused 5HT2A receptor heterodimer formation expressed in HEK293 cells assessed as increase in pERK level preincubated for 15 mins followed by DOI stimulation for 7 mins by microplate reader method; format: cell-based; conditions: time 22.0 min
HEK293T [5] = assay: Inhibition of human c-YFP fused CB1R/n-YFP fused 5HT2A receptor heterodimer formation transfected in human HEK293T cells at 4 uM incubated for 4 hrs by BIFC assay; format: cell-based
How it was run: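 HEK-293T cells were cotransfected 48 h with 5HT2AR-cYFP and CB1R-nYFP (4 μg cDNA each, polyethylenimine), then treated with 4 μM peptide or vehicle for 4 h at 37 °C. Reconstituted YFP Venus was read on 20 μg protein at 530 nm emission with 400 nm excitation, minus the fluorescence of non-expressing cells. Mean ± SEM, n = 10–30.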

[6] = Drug internalization in mouse BEND3 cells by confocal microscopic analysis; format: ADME, cell-based
How it was run: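 bEnd.3 mouse brain endothelial cells were exposed to 5(6)-carboxyfluorescein-labeled peptides and counterstained with Hoechst 33342 and CellMask Deep Red membrane stain. Imaging used point-scanning confocal microscopy with a 63× oil objective, 405 nm excitation for the stains and 488 nm for the peptide.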

Mus musculus [7] = assay: Analgesic activity in mouse assessed as pain response at 20 mg/kg, iv pretreated with compound for 30 mins followed by THP addition and measured after 60 mins by hot plate test; format: functional, organism-based; conditions: time 90.0 min
How it was run: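 Mice got peptide or vehicle IV (20 mg/kg) or orally by gavage (5, 10, 20 mg/kg) 30 min before IP THC 10 mg/kg (vehicle 5% ethanol, 5% Cremophor-EL, 90% saline). Latency to jump on a 52 ± 0.5 °C hot plate was read 60 min after THC, with a 240 s cutoff. Mean ± SEM, n = 10–12 (IV) or 5–8 (oral); Fisher LSD.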

Mus musculus [8] = assay: Protection against THP-induced amnesic effect in mouse assessed as reduction in memory impairment at 20 mg/kg, iv pretreated for 30 mins followed by THP addition; format: functional, organism-based
How it was run: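 V-maze novel object recognition. Day 1 was 9 min habituation. Day 2 was 9 min training with two identical objects. Peptide was given IV (20 mg/kg) or orally (5, 10, 20 mg/kg) right after training, then IP THC 3 mg/kg or vehicle 30 min later. The 9 min test came 24 h later with one object replaced. Discrimination index = (novel − familiar)/total exploration time; exploration meant the nose oriented within 2 cm of the object. Fisher LSD.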

Row | Molecule | Activity (BEND3) | inhibition (HEK293T [1]) | inhibition (HEK293T [2]) | inhibition (HEK293T [3]) | inhibition (HEK293T [4]) | inhibition (HEK293T [5]) | Drug uptake [6] | Activity (Mus musculus [7]) | Activity (Mus musculus [8])
1 | CC[C@H](C)[C@H](NC(=O)[C@H](Cc1ccc(O)cc1)NC(=O)[C@H](CCSC)NC(=O)[C@H](Cc1ccc(O)cc1)NC(=O)[C@H](C)NC(=O)[C@H](Cc1ccc(O)cc1)NC(=O)[C@@H](N)C(C)C)C(=O)N[C@@H](CC(C)C)C(=O)N[C@@H](Cc1c[nH]c2ccccc12)C(=O)N[C@H](CO)C(=O)N[C@H](CCCCN)C(=O)N[C@H](CO)C(=O)N[C@H](CCCCN)C(=O)N[C@H](CO)C(=O)N[C@H](CCCCN)C(N)=O (H-VYAYMYILW[dS][dK][dS][dK][dS][dK]-NH2) | Active | Active | Active | Active | Active |  |  |  | 
2 | H-VYAYMYILWAGILKRW-NH2 |  | Active | Active | Active | Active |  |  |  | 
3 | H-AGILKRWKTLVLILVV-NH2 |  | Active | Active | Active | Active |  |  |  | 
4 | CC[C@@H](C)[C@@H](NC(=O)CNC(=O)[C@@H](C)NC(=O)[C@H](Cc1c[nH]c2ccccc12)NC(=O)[C@H](CC(C)C)NC(=O)[C@@H](NC(=O)[C@H](Cc1ccc(O)cc1)NC(=O)[C@H](CCSC)NC(=O)[C@H](Cc1ccc(O)cc1)NC(=O)[C@H](C)NC(=O)[C@H](Cc1ccc(O)cc1)NC(=O)[C@@H](N)C(C)C)[C@@H](C)CC)C(=O)N[C@H](CC(C)C)C(=O)N[C@H](CCCCN)C(=O)N[C@H](CCCNC(=N)N)C(=O)N[C@H](Cc1c[nH]c2ccccc12)C(N)=O (H-VYAYMYILW[dA]G[dI][dL][dK][dR][dW]-NH2) | Active | Active | Active | Active | Active |  |  |  | 
5 | H-ETYLMFWIGVTSVLLLFIVYAYMYILWGRKKRRQRRR-NH2 |  |  | Active | Active | Active | Active |  |  | 
6 | H-RKRKTLVLILVV-NH2 |  | Active | Active | Active | Active |  |  |  | 
7 | H-VYAYMYILWGRKKRRQRRR-NH2 |  | Active | Active | Active | Active | Active |  |  | 
8 | H-VYAYMYILWSKSKSK-NH2 |  | Active | Active | Active | Active |  |  |  | 
9 | CC[C@H](C)[C@H](NC(=O)[C@@H](NC(=O)[C@@H]1CCCN1C(=O)[C@H](CC(N)=O)NC(=O)[C@@H](NC(=O)[C@@H](NC(=O)[C@H](CO)NC(=O)[C@H](CC(N)=O)NC(=O)[C@H](CC(C)C)NC(=O)[C@H](CC(C)C)NC(=O)[C@H](CS)NC(=O)[C@H](CC(C)C)NC(=O)[C@H](CCSC)NC(=O)[C@H](CO)NC(=O)[C@H](CS)NC(=O)[C@H](Cc1ccccc1)NC(=O)[C@H](C)NC(=O)[C@H](Cc1ccccc1)NC(=O)[C@@H](NC(=O)[C@@H](NC(=O)[C@H](CCCCN)NC(=O)[C@@H](NC(=O)[C@@H](N)CC(C)C)[C@@H](C)CC)[C@@H](C)O)C(C)C)[C@@H](C)O)C(C)C)[C@@H](C)CC)C(=O)N[C@@H](Cc1ccc(O)cc1)C(=O)N[C@@H](C)C(=O)N[C@@H](CC(C)C)C(=O)N[C@@H](CCCNC(=N)N)C(=O)NCC(=O)N[C@@H](CCCNC(=N)N)C(=O)N[C@@H](CCCCN)C(=O)N[C@@H](CCCCN)C(=O)N[C@@H](CCCNC(=N)N)C(=O)N[C@@H](CCCNC(=N)N)C(=O)N[C@@H](CCC(N)=O)C(=O)N[C@@H](CCCNC(=N)N)C(=O)N[C@@H](CCCNC(=N)N)C(=O)N[C@@H](CCCNC(=N)N)C(N)=O (H-LIKTVFAFCSMLCLLNSTVNPIIYALRGRKKRRQRRR-NH2) |  |  | inactive | inactive | inactive | inactive |  |  | 
10 | CC[C@@H](C)[C@@H](NC(=O)CNC(=O)[C@@H](C)N)C(=O)N[C@H](CC(C)C)C(=O)N[C@H](CCCCN)C(=O)N[C@H](CCCNC(=N)N)C(=O)N[C@H](Cc1c[nH]c2ccccc12)C(=O)N[C@@H](C(=O)N[C@@H](C(=O)N[C@H](CC(C)C)C(=O)N[C@@H](C(=O)N[C@H](CC(C)C)C(=O)N[C@@H](C(=O)N[C@H](CC(C)C)C(=O)N[C@@H](C(=O)N[C@H](CCCCN)C(N)=O)[C@H](C)O)C(C)C)[C@H](C)CC)C(C)C)C(C)C (H-[dA]G[dI][dL][dK][dR][dW][dV][dV][dL][dI][dL][dV][dL][dT][dK]-NH2) | Active |  |  |  |  | Active | Active | Active | inactive
11 | CC[C@H](C)[C@H](NC(=O)[C@H](CC(C)C)NC(=O)[C@@H](NC(=O)[C@H](CC(C)C)NC(=O)[C@@H](NC(=O)[C@H](CCCCN)NC(=O)[C@@H](CCCCN)NC(=O)[C@@H](CO)NC(=O)[C@@H](CCCCN)NC(=O)[C@@H](CO)NC(=O)[C@@H](CCCCN)NC(=O)[C@H](N)CO)[C@@H](C)O)C(C)C)C(=O)N[C@@H](CC(C)C)C(=O)N[C@H](C(=O)N[C@H](C(N)=O)C(C)C)C(C)C (H-[dS][dK][dS][dK][dS][dK]KTLVLILVV-NH2) | Active | Active | Active | Active | Active |  |  |  | 
12 | H-GRKKRRQRRRKTLVLILVVLIICWGPLLAIMVYDVF-NH2 |  |  | Active | Active | Active | Active |  |  | 
13 | COc1cccc([C@H](O)C2CCN(CCc3ccc(F)cc3)CC2)c1OC |  | inactive | inactive | inactive | inactive |  |  |  | 
14 | Cc1c(C(=O)NN2CCCCC2)nn(-c2ccc(Cl)cc2Cl)c1-c1ccc(Cl)cc1 |  | inactive | inactive | inactive | inactive |  |  |  | 
15 | H-SKSKSKKTLVLILVV-NH2 |  | Active | Active | Active | Active |  |  |  | 
16 | CC[C@@H](C)[C@@H](NC(=O)CNC(=O)[C@@H](C)N)C(=O)N[C@H](CC(C)C)C(=O)N[C@H](CCCCN)C(=O)N[C@H](CCCNC(=N)N)C(=O)N[C@H](Cc1c[nH]c2ccccc12)C(=O)N[C@@H](CCCCN)C(=O)N[C@H](C(=O)N[C@@H](CC(C)C)C(=O)N[C@H](C(=O)N[C@@H](CC(C)C)C(=O)N[C@H](C(=O)N[C@@H](CC(C)C)C(=O)N[C@H](C(=O)N[C@H](C(N)=O)C(C)C)C(C)C)[C@@H](C)CC)C(C)C)[C@@H](C)O (H-[dA]G[dI][dL][dK][dR][dW]KTLVLILVV-NH2) | Active | Active | Active | Active | Active |  |  |  | 
17 | H-GRKKRRQRRRKTLVLILVV-NH2 |  | Active | Active | Active | Active | Active |  |  | 
18 | H-VYAYMYILWRKR-NH2 |  | Active | Active | Active | Active |  |  |  | 
